In brackets after ≈: the same amount, converted by molar mass.
Tests used:
[1] = Cytotoxicity against mouse RAW264.7 cells assessed as inhibition of cell proliferation at 50 ug/ml after 48 hrs by MTT assay; assay type: toxicity
In short: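 RAW 264.7 mouse macrophages grown in RPMI with 10% FBS and penicillin/streptomycin, then seeded at about 5000 cells/well on poly-L-lysine-coated plates. Pre-incubated 24 h at 37 °C, 5% CO2, then exposed to compound for 48 h. MTT (0.5 mg/ml) added for 3 h and formazan read at 595 nm.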

[2] = test system: Mycobacterium tuberculosis; assay: Antimycobacterial activity against Mycobacterium tuberculosis H37Rv after 7 days by MABA; assay type: functional; settings: 168 h
In short: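 M. tuberculosis H37Rv inoculum taken from fresh LJ medium, resuspended in 7H9-S (7H9, 0.1% casitone, 0.5% glycerol, OADC), adjusted to McFarland No. 1 and diluted 1:20. Serial two-fold drug dilutions in 7H9-S, with growth and sterile controls. Incubated 7 days at 37 °C in normal atmosphere, then alamar blue added and incubated overnight. MIC = lowest concentration preventing the blue-to-pink change.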

[3] = test system: Mycobacterium tuberculosis; assay: Antimycobacterial activity against dormant stage of Mycobacterium tuberculosis H37Rv assessed as reduction in bacterial growth under nutrient starved conditions at 10 ug/ml for 7 days measured after 28 days; assay type: functional
In short: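 H37Rv grown in 7H9/OADC, washed twice and resuspended in PBS, then held in sealed bottles at 37 °C for 6 weeks. Starved cultures exposed to compound at 10 ug/ml for 7 days. Cells diluted 10-fold serially to 10^-6 in 7H9/OADC and plated in triplicate. Incubated 28 days at 37 °C without agitation; wells with visible growth scored positive and MPN calculated.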

[4] = target: T1, L-lysine-epsilon aminotransferase (Mycobacterium tuberculosis) (UniProt P9WQ77); assay: Inhibition of Mycobacterium tuberculosis LAT at 25 uM
T1 sequence (whole entry): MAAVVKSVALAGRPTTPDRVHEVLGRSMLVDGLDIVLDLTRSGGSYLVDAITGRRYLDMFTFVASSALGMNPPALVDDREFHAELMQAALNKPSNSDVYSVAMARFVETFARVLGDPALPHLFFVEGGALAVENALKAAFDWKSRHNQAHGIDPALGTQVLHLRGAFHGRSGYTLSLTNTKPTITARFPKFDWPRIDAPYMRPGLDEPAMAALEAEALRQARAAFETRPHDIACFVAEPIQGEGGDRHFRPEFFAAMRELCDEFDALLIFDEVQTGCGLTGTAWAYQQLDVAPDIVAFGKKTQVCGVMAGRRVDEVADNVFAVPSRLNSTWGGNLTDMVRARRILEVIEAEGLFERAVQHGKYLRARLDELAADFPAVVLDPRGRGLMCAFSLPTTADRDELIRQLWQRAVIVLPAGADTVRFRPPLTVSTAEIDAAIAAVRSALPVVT

[5] = test system: Mycobacterium tuberculosis; assay: Binding affinity to Mycobacterium tuberculosis ADH assessed as change in melting temperature by Sypro orange dye based differential scanning fluorimetry
In short: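 Thermal shift assay on Mtb L-AlaDH (100 µg/ml, 10 µl) in 100 mM HEPES-NaOH pH 7.8 with 6 µl of 15× Sypro Orange; compounds added in <10% DMSO. Samples equilibrated 3 min at 25 °C, then ramped to 95 °C in 0.1 °C steps. Tm taken as the lowest point of the first-derivative plot; shift measured against the native protein.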

[6] = Inhibition of Mycobacterium tuberculosis ADH assessed as decrease in conversion of L-alanine to pyruvate by measuring NADH by spectrophotometry; parameters: species or system Mycobacterium tuberculosis H37Rv
In short: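 Mtb L-AlaDH oxidative deamination of L-alanine to pyruvate at 37 °C. NADH formation read at 340 nm. Compounds tested from 25 µM to 0.5 µM. Background read from the reaction mixture without enzyme. IC50 values calculated from the concentration series.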

[7] = test system: Mycobacterium tuberculosis H37Rv; assay: Inhibition of Mycobacterium tuberculosis ADH assessed as decrease in conversion of L-alanine to pyruvate at 25 uM by measuring NADH by spectrophotometry
[8] = test system: Mycobacterium tuberculosis; assay: Antimycobacterial activity against Mycobacterium tuberculosis H37Rv after 6 days by resazurin assay; assay type: functional; settings: 144 h

Structure (SMILES) | inhibition at 48 h, 50 ug/ml [1] | MIC [2] | fold change (FC) [3] | inhibition [4] | ΔTm [5] | IC50 [6] | inhibition [7] | MIC [8]
CCc1nc(NCCc2ccccc2)c2c3c(sc2n1)CCCC3 | 25.2% | 37 µM (≈ 12.5 µg/mL) | >1 | < 50% | 1.4 °C | 1.82 µM | 50% | –
Cc1cccc(-c2nc(Nc3ccncn3)c3c(C)csc3n2)n1 | – | – | – | – | – | – | – | 0.76 µM (≈ 0.254 µg/mL)
